Experiment [1] relates to Escherichia coli. Nature of the experiment: Inhibition of protein synthesis in Escherichia coli measured as incorporation of [35S]methionine. It counts as functional, organism-based. The method, boiled down:
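E. coli in TSB at 37°C, with or without drug, received [35S]methionine (1 µCi/ml). Samples (0.4 ml) were taken every 5 min for 15 min, precipitated with 20% TCA, collected on glass-fibre filters, washed with 10% TCA, and scintillation-counted. IC50 derived from the concentration series; means of two.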

In experiment [2] the test system is Escherichia coli. Nature of the experiment: Inhibition of viable cells in Escherichia coli at 20 ug/ml. The class given is functional. The method, boiled down:
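E. coli grown at 37°C in TSB with or without drug. Viable cells were counted as colonies after serial dilution. Results are given as percent decrease versus untreated control; means of two determinations.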

The subject of experiment [3] is Escherichia coli. Nature of the experiment: Antimicrobial activity against Escherichia coli. It counts as functional. The method, boiled down: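 Broth dilution MIC; E. coli grown at 37°C in tryptic soy broth (TSB) with and without hygromycin B.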
For experiment [4], the system named is Escherichia coli. Nature of the experiment: Reduction of growth rate in Escherichia coli at 25 ug/ml. It counts as functional. On the set-up: scale not given: the % may be the effect or the level left.
Experiment [5] can be described thus: Inhibition of 30S ribosomal-subunit assembly in Escherichia coli. The method, boiled down: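 E. coli in TSB at 37°C were labelled with [3H]uridine (1 µCi/ml, 1 µg/ml) for two doublings, with or without drug. Label was chased with uridine at 50 µg/ml final for 15 min. The 30S share of total gradient cpm was compared with control; IC50 derived; means of two.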

The subject of experiment [6] is Escherichia coli. Briefly: Effect on small RNA accumulation in Escherichia coli at 25 ug/ml. The class given is functional. The method, boiled down:
(§1)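 E. coli grown in TSB across a range of hygromycin B concentrations, plus an untreated control. Total RNA was extracted from 1 ml of cells. Samples (5 µl at 200 ng/µl) were run on an Agilent Bioanalyzer RNA 6000 chip under total-RNA conditions, and RNA species were read from fluorescence electropherograms.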

Experiment [7] deals with Escherichia coli. Briefly: Effect on small RNA accumulation in Escherichia coli at 50 ug/ml. The class given is functional. The method, boiled down: as §1
Experiment [8] relates to Escherichia coli. Nature of the experiment: Effect on small RNA accumulation in Escherichia coli at 75 ug/ml. The class given is functional. The method, boiled down:
as §1

Experiment [9] relates to Escherichia coli. Nature of the experiment: Effect on small RNA accumulation in Escherichia coli at 100 ug/ml. It counts as functional. The method, boiled down:
as §1

The subject of experiment [10] is Escherichia coli. Nature of the experiment: Effect on 16S rRNA accumulation in Escherichia coli at 25 ug/ml. The class given is functional. The method, boiled down:
as §1

For experiment [11], the system named is Escherichia coli. Nature of the experiment: Effect on 16S rRNA accumulation in Escherichia coli at 50 ug/ml. The class given is functional. The method, boiled down: as §1
Experiment [12] relates to Escherichia coli. Briefly: Effect on 16S rRNA accumulation in Escherichia coli at 75 ug/ml. The class given is functional. The method, boiled down: as §1
Experiment [13] deals with Escherichia coli. Briefly: Effect on 16S rRNA accumulation in Escherichia coli at 100 ug/ml. The class given is functional. The method, boiled down:
as §1

Experiment [14] deals with Escherichia coli. Briefly: Increase in 16S precursor accumulation in Escherichia coli at 25 ug/ml. The class given is functional. The method, boiled down:
as §1

Experiment [15] deals with Escherichia coli. Briefly: Increase in 16S precursor accumulation in Escherichia coli at 50 ug/ml. It counts as functional. The method, boiled down: as §1
Experiment [16] relates to Escherichia coli. Briefly: Increase in 16S precursor accumulation in Escherichia coli at 75 ug/ml. It counts as functional. The method, boiled down: as §1
The subject of experiment [17] is Escherichia coli. Nature of the experiment: Increase in 16S precursor accumulation in Escherichia coli at 100 ug/ml. The class given is functional. The method, boiled down:
as §1

Experiment [18] relates to Escherichia coli. Briefly: Decrease in 23S RNA accumulation in Escherichia coli at 25 ug/ml. It counts as functional. On the set-up: scale not given: the % may be the effect or the level left. The method, boiled down: as §1
Experiment [19] concerns Escherichia coli. Nature of the experiment: Decrease in 23S RNA accumulation in Escherichia coli at 50 ug/ml. The class given is functional. On the set-up: scale not given: the % may be the effect or the level left. The method, boiled down:
as §1

Experiment [20] relates to Escherichia coli. Nature of the experiment: Decrease in 23S RNA accumulation in Escherichia coli at 75 ug/ml. It counts as functional. On the set-up: scale not given: the % may be the effect or the level left. The method, boiled down: as §1
The subject of experiment [21] is Escherichia coli. Nature of the experiment: Decrease in 23S RNA accumulation in Escherichia coli at 100 ug/ml. It counts as functional. On the set-up: scale not given: the % may be the effect or the level left. The method, boiled down:
as §1

In brackets after ≈: the same amount, converted by molar mass.

For orientation: IC50 means the point on the concentration scale where inhibition reaches its midpoint. As usually defined, the inhibition is the percentage by which the read-out fell short of the control. By MIC is commonly meant the least concentration at which growth counts as inhibited.

Take `CN[C@H]1C[C@@H](N)[C@H](O)[C@@H](O[C@@H]2O[C@H](CO)[C@H](O)[C@H]3O[C@@]4(O[C@H]23)O[C@H]([C@H](N)CO)[C@H](O)[C@H](O)[C@H]4O)[C@@H]1O`: the 50% inhibitory concentration (IC50) in [1] was 16 µg/mL (≈ 30.3 µM); in experiment [5], 65 µg/mL (≈ 123 µM). In experiment [2], this compound had an inhibition at 20 µg/mL of 50%. The MIC in experiment [3] is 150 µg/mL (≈ 284 µM). Also, the Activity is reported as 50% in experiment [4]; 59% in experiment [6]; 62.8% in experiment [7]; 64.5% in experiment [8]; 68.8% in [9]; 10.4% in experiment [10]. For the same compound, the Activity was found to be 10.4% in experiment [11]; 7.3% in experiment [12]; 4.8% in experiment [13]; 0.5% in [14]; 0.75% in experiment [15]; 1.1% in experiment [16]. Also, the Activity in experiment [17] came out at 1.2%; in [18], 13.5%; in experiment [19], 12.5%; in [20], 12.7%; in experiment [21], 10%.

Source of the values: ChEMBL document CHEMBL1142128, “Hygromycin B inhibition of protein synthesis and ribosome biogenesis in Escherichia coli” (Antimicrob Agents Chemother, 2007).
